Data set [1] deals with Mus musculus. As to the kind of experiment: Induction of bone mineral density in SAMP6 mouse assessed as left hind leg BMD at 30 mg/kg/day, po measured after 3 months. In kind it is functional. In a few lines: (§1)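 SAMP6 mice, 5 months old, n = 5 per group, given compound in 0.5% methylcellulose by gavage daily. Dual-energy X-ray absorptiometry under pentobarbital anaesthesia (50 mg/kg ip), animals prone, at 0, 4, 8 and 12 weeks of treatment. Regions of interest were whole body, spine and left hind leg.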

Data set [2] relates to Rattus norvegicus. Description: Induction of bone formation in ovariectomized rat assessed as increase in trabecular bone volume percentage at 30 mg/kg/day, po after 3 months. In kind it is functional, organism-based. Conditions: Trabecula. Summed up: (§2)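 Female rats (205–235 g) randomized by body weight, n = 7 per group: sham, ovariectomized with vehicle, ovariectomized with raloxifene 5 mg/kg/day, and ovariectomized with compound at 7.5, 15 or 30 mg/kg/day. All dosing oral for 3 months. Undecalcified proximal tibia sections analysed by histomorphometry, with comparisons against the sham and ovariectomized groups.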

In data set [3] the test system is Mus musculus. As to the kind of experiment: Induction of bone mineral density in SAMP6 mouse assessed as spine BMD at 30 mg/kg/day, po measured after 3 months. In kind it is functional. In a few lines:
as §1

Data set [4] has as its system Rattus norvegicus. As to the kind of experiment: Prevention of bone loss in ovariectomized rat assessed as increase in number, thickness, area and connectivity of trabecula at 30 mg/kg/day, po after 3 months by histomorphometry Leica Qwin image analysis. Type of data set: functional, organism-based. In a few lines:
as §2

Data set [5] concerns Rattus norvegicus. Description: Induction of bone formation in ovariectomized rat assessed as increase in trabecular bone volume percentage at 7.5 mg/kg/day, po after 3 months. In kind it is functional, organism-based. The following applies: Trabecula. In a few lines: as §2
The test system of data set [6] is Mus musculus. As to the kind of experiment: Toxicity in SAMP6 mouse assessed as pathological changes in liver at 30 mg/kg/day, po after 3 months by histomorphology. Conditions: in vivo. Type of data set: organism-based. Also on record: route oral. Summed up: (§3)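 SAMP6 mice, n = 5 per group, dosed orally at 30 mg/kg/day in 0.5% methylcellulose for 3 months. Heart, liver, spleen, lung and kidney harvested, weighed and examined histologically. Organ/body weight indexes, body weight, and 24 h water and food intake (g/g body weight) compared with vehicle controls.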

In data set [7] the test system is Mus musculus. As to the kind of experiment: Induction of bone mineral density in SAMP6 mouse assessed as spine BMD at 30 mg/kg/day, po measured first 2 months. In kind it is functional, organism-based. Summed up: as §1
The subject of data set [8] is Mus musculus. As to the kind of experiment: Toxicity in SAMP6 mouse assessed as pathological changes in spleen at 30 mg/kg/day, po after 3 months by histomorphology. Type of data set: organism-based. Also noted: route oral. The following applies: in vivo. Summed up:
as §3

For data set [9], the system named is Mus musculus. Description: Induction of bone mineral density in SAMP6 mouse assessed as whole body BMD at 10 mg/kg/day, po measured after 1 month. In kind it is functional, organism-based. The following applies: 30 mg/kg, in the assay text read “30 mg/kg/day” for “10 mg/kg/day”. Summed up: as §1
Data set [10] deals with Mus musculus. Description: Induction of BMP2 expression in SAMP6 mouse cartilage cells at 30 mg/kg/day, po after 3 months by immunohistochemical analysis. In kind it is functional, organism-based. Summed up: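 SAMP6 mice, 5 months old, male and female, n = 5 per group (3 male, 2 female). Dosed by gavage with compound suspended in 0.5% methylcellulose daily for 3 months; the vehicle group received methylcellulose only. Proximal third of the left femur fixed in 4% neutral paraformaldehyde for 24 h, decalcified in 10% EDTA at 4 °C for 4 weeks, then frozen-sectioned at 5 μm. Stained with rabbit polyclonal anti-BMP-2 and an alkaline phosphatase secondary. BMP-2-positive area was taken as a percentage of bone tissue area, averaged over five fields below the epiphyseal plate.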

The test system of data set [11] is Rattus norvegicus. As to the kind of experiment: Toxicity in rat assessed as pathological changes in heart at 150 mg/kg/day, po after 3 months by histomorphology. Also noted: route oral. The following applies: in vivo. Type of data set: organism-based. In a few lines:
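Rats, n = 7, given oral doses of 150 mg/kg/day for 3 months. Heart, liver, spleen, lung and kidney examined histologically for pathological change.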

For data set [12], the system named is Mus musculus. As to the kind of experiment: Toxicity in SAMP6 mouse assessed as change in 24 hrs food consumption at 30 mg/kg/day, po after 3 months. Also on record: route oral. Type of data set: organism-based. Conditions: in vivo. Summed up:
as §3

For data set [13], the system named is Mus musculus. Description: Induction of bone formation in SAMP6 mouse right femora assessed as average osteoid width at 30 mg/kg/day, po measured after 3 months by bone histomorphometry. Type of data set: functional. Summed up:
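SAMP6 mice, 5 months old, n = 5 per group (3 male, 2 female), randomized by initial BMD. Given compound in 0.5% methylcellulose by gavage daily for 3 months. Proximal third of the right femur fixed in 4% paraformaldehyde, cut as undecalcified sections, and scored by image analysis for histomorphometry.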

Our source for the Activity values is ChEMBL document CHEMBL1156262, “Substituted benzothiophene or benzofuran derivatives as a novel class of bone morphogenetic protein-2 up-regulators: synthesis, structure-activity relationships, and preventive bone loss efficacies in senescence accelerated mice (SAMP6) and ovariectomized rats” (J Med Chem, 2010).

Calls of active or inactive are those of the source. No cut-off for these calls is given here.

For `CC(=O)c1cc2ccccc2s1`, the Activity with Mus musculus [1] is 0.05 g/cm2; in the data set on Mus musculus [3], 0.086 g/cm2; in the data set with Mus musculus [6] it was “Non-toxic”; in the data set on Mus musculus [8], “Non-toxic”; in the data set with Rattus norvegicus [11], “Non-toxic”; with Mus musculus [12], “Non-toxic”. In addition, in the data set on Mus musculus [13], the Activity turned out to be 5.55 µm. The result in the data set with Rattus norvegicus [2], in the data set with Rattus norvegicus [4], in the data set on Rattus norvegicus [5], in the data set on Mus musculus [7] and with Mus musculus [9] was Active. Further, the outcome in the data set on Mus musculus [10] was inactive.
